From ChEMBL document CHEMBL1124558, “Differential effects of a series of hydroxamic acid derivatives on 5-lipoxygenase and cyclooxygenase from neutrophils and 12-lipoxygenase from platelets and their in vivo effects on inflammation and anaphylaxis” (J Med Chem, 1989) come the findings set out here.

One test deals with Mus musculus. The test can be described thus: In vivo inhibition of mouse ear inflammation. In kind it is functional. Details: concentration or dose not given beside the values. The gist of the method: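 Compound or ethanol vehicle applied topically to one ear of male DBA/2J mice 60 min before arachidonic acid (2 mg/ear). […] Groups of 5 mice.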
Test [1] concerns the target T1, Cyclooxygenase (Rattus norvegicus) (UniProt P35355+Q63921). The test can be described thus: Inhibition of Prostaglandin G/H synthase in rat polymorphonuclear leukocytes. It is filed as cell-based. Details: concentration or dose not given beside the values. The conditions noted are these: concentration not given here. The gist of the method: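 Homogenate of glycogen-elicited rat peritoneal PMNs in 0.1 M Tris-HCl pH 8.2 with 10 μM NDGA, preincubated 5 min at 37 °C with compound (≤0.1% DMSO). [14C]arachidonic acid (8 μM) added with 4 mM glutathione and epinephrine; 10 min reaction. TxB2 and PGF2α separated by TLC and counted.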

Test [2] deals with T2, Polyunsaturated fatty acid 5-lipoxygenase (Homo sapiens, UniProt P09917).
T2 sequence (P09917 whole entry): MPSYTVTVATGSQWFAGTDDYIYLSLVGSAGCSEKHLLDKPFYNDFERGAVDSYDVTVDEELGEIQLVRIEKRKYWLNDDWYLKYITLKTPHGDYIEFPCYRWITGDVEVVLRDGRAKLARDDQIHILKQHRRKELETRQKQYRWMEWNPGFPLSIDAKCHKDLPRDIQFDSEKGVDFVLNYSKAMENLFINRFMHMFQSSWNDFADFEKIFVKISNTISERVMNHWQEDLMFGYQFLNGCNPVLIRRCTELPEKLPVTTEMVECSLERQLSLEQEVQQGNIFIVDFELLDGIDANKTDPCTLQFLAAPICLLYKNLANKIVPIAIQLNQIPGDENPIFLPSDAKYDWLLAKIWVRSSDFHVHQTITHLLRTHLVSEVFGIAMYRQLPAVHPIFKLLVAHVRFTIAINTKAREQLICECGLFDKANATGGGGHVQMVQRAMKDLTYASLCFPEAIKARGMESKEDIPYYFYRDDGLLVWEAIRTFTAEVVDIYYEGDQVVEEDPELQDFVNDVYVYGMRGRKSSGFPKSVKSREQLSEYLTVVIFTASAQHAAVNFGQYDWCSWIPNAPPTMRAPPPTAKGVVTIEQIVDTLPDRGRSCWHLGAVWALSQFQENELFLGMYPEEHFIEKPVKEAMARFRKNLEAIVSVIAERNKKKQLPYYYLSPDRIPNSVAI
The test is described as follows: In vitro inhibition of polymorphonuclear leukocyte derived human 5-lipoxygenase. The gist of the method:
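PMNs from venous blood of healthy volunteers, isolated by dextran sedimentation and Percoll gradient (>90% pure) and held in Ca/Mg PBS with 1 mg/mL glucose and 1 μM indomethacin. Challenged with calcium ionophore and [14C]arachidonic acid for 3 min. 5-HETE measured by TLC and scintillation counting; IC50 read graphically.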

Test [3] has as its target T3, Polyunsaturated fatty acid 5-lipoxygenase (Rattus norvegicus, UniProt P12527).
T3 sequence (P12527 whole entry): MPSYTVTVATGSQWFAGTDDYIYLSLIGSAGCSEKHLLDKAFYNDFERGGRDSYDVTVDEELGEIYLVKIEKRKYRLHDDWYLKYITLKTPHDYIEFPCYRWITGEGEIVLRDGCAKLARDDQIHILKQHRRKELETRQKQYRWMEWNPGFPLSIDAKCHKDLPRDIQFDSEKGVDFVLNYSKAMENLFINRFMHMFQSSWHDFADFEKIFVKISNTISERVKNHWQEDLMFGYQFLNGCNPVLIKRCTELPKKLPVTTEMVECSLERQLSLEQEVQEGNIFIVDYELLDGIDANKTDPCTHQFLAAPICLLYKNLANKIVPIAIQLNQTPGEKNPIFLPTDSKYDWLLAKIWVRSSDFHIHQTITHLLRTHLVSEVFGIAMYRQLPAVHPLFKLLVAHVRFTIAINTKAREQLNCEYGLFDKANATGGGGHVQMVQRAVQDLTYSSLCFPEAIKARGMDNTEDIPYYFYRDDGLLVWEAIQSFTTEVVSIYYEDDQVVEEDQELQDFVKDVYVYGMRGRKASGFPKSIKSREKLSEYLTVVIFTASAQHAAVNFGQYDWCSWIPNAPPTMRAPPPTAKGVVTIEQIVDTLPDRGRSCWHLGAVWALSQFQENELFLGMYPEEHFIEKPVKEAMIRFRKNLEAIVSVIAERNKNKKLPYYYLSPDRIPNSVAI
The test can be described thus: In vitro inhibition of rat polymorphonuclear leukocyte 5-lipoxygenase. The gist of the method: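 Intact glycogen-elicited peritoneal PMNs pooled from 4–5 Sprague-Dawley rats (250 g), preincubated 5 min at 30 °C with compound in DMSO (≤0.1% final) plus 1 μM indomethacin. Challenge with [14C]arachidonic acid (4 μM) and A23187 (0.8 μM) for 3 min. Extraction, TLC, 5-HETE by scintillation counting.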

A further test has as its system Cavia porcellus. The test can be described thus: In vivo inhibitory activity against guinea pig systemic anaphylaxis when administered a compound dose (200 mg/kg) perorally. In kind it is functional. The conditions noted are these: po. The gist of the method: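 Male Hartley guinea pigs sensitised ip with ovalbumin (2.7 mg/kg) plus LPS adjuvant, then challenged 2 weeks later with 1% ovalbumin aerosol for 30 s. Pretreated with pyrilamine, indomethacin and propranolol 20 min before challenge. Compound given in PEG 400 1 h before challenge.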

Test [4] has as its target T1, Cyclooxygenase (Rattus norvegicus). The test is described as follows: In vitro inhibitory activity against rat polymorphonuclear leukocyte Prostaglandin G/H synthase at 100 uM. In kind it is protein assay. The gist of the method: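 Glycogen-elicited peritoneal PMNs from Sprague-Dawley rats were homogenized at 0 °C in 0.1 M Tris-HCl pH 8.2 with 10 μM NDGA. Compound (DMSO ≤0.1%) was preincubated 5 min at 37 °C, then 8 μM [14C]arachidonic acid with 4 mM glutathione and epinephrine was added for 10 min. TxB2 and PGF2α were measured by TLC and scintillation counting.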

The structures appear in SMILES notation.

Usually Inhibition stands for the drop in the measured response relative to a control, in per cent. Broadly, the inhibition is the share of the control response that was lost under treatment. As usually defined, the IC50 is the concentration that gives 50% inhibition. In turn, `COc1ccc(CC(=O)N(O)CCc2ccccc2)cc1` gave an Inhibition with Mus musculus of 51%. In addition, the inhibition in test [1] turned out to be 48%. Further, the IC50 was 2500 nM in test [2] and 1000 nM in test [3].
Broadly, the inhibition in vivo is how much of the control response was suppressed. In the test with Cavia porcellus, `COc1ccc(CCCC(=O)N(C)O)cc1` showed an inhibition in vivo at 200 mg/kg of 60%. The compound also showed an Inhibition with Mus musculus of 67%. In test [1], this compound yielded an inhibition below 10%. In addition, the values for the concentration for half-maximal inhibition (IC50) in test [2] and in test [3] were 1300 nM and 300 nM, respectively.
On to `CN(O)C(=O)CCCCc1ccccc1`, for which the inhibition in vivo at 200 mg/kg in the test on Cavia porcellus is 9%. For the same compound, the Inhibition in the test on Mus musculus was found to be 77%. The inhibition in test [1] is below 10%. Further, the 50% inhibitory concentration (IC50) in test [2] was found to be 250 nM; in test [3], 110 nM.
With `O=C(CCCCc1ccccc1)N(O)Cc1ccccc1`, in the test with Mus musculus, the Inhibition is recorded as 52%. The compound also had an inhibition in test [1] of 50%. The IC50 in test [2] was found to be 150 nM; in test [3] it was 50 nM.
In the case of `O=C(COc1ccccc1)N(O)CCc1ccccc1`, the inhibition in test [4] came to 65%. In addition, the IC50 in test [2] stood at 1200 nM; in test [3], 1000 nM.
In test [4], `O=C(CCOc1ccccc1)N(O)CCc1ccccc1` yielded an inhibition of 18%. Also, the IC50 in test [2] amounted to 300 nM; in test [3], 250 nM.
In the test with Cavia porcellus, `O=C(CCc1ccccc1)N(O)CCCc1ccccc1` came in with an inhibition in vivo at 200 mg/kg of 0%. The compound further displayed an Inhibition in the test on Mus musculus of 67%. The inhibition in test [4] is 15%. Besides, the IC50 in test [2] and in test [3] was 100 nM each time.
`COc1ccc(CCCC(=O)N(O)CCc2ccccc2)cc1`: the inhibition in vivo at 200 mg/kg in the test on Cavia porcellus turned out to be 0%. In addition, the Inhibition in the test on Mus musculus turned out to be 64%. Besides, the values for the half-inhibitory concentration (IC50) in test [2] and in test [3] were 250 nM and 120 nM, respectively.
As for `CCOC(=O)CCCN(O)C(=O)CCCc1ccccc1`, the Inhibition in the test with Mus musculus is recorded as 54%. This compound had an inhibition in test [1] of 44%. Besides, the values for the 50% inhibitory concentration (IC50) in test [2] and in test [3] were 500 nM and 300 nM, respectively.
In turn, `CN(O)C(=O)Cc1cccc(OCc2ccc3ccccc3n2)c1` gave an Inhibition with Mus musculus of 68%. Also, in test [4], the inhibition was determined as 30%. The results for the IC50 in test [2] and in test [3] were 1000 nM and 80 nM, respectively.
`O=C(Cc1ccc(OCc2ccccc2)cc1)N(O)CCCc1ccccc1` had an Inhibition in the test with Mus musculus of 12%. This compound displayed an inhibition in test [1] below 10%. Further, the IC50 in test [2] amounted to 600 nM; in test [3] it was 500 nM.
The compound `O=C(CCCc1ccccc1)N(O)Cc1ccccc1` yielded an inhibition in vivo at 200 mg/kg in the test on Cavia porcellus of 0%. In the test on Mus musculus, this compound returned an Inhibition of 51%. The compound further returned an inhibition in test [1] of 18%. The values for the IC50 in test [2] and in test [3] were 130 nM and 150 nM, respectively.
As to `CC(C)Cc1ccc(C(C)C(=O)N(O)Cc2ccccc2)cc1` (stereo unspecified), the inhibition in test [4] turned out to be 20%. For the same compound, the values for the IC50 in test [2] and in test [3] were 2000 nM and 1000 nM, respectively.
`CC(C(=O)N(O)CCc1ccccc1)c1cccc(OCc2ccccc2)c1` (stereo unspecified): the inhibition in test [1] was below 10%. The IC50 in test [2] amounted to 100 nM; in test [3], 300 nM.
